Measurements as given in ChEMBL document CHEMBL1124666, “Novel linked antiviral and antitumor agents related to netropsin and distamycin: synthesis and biological evaluation” (1989).

How the values were obtained:
Calf thymus DNA = experiment: Relative binding constant to calf thymus DNA; format: nucleic-acid assay; conditions: Bos taurus
Procedure, shortened: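 Ethidium displacement: Tris-EDTA buffer pH 8 with 1.3 μM ethidium bromide and calf thymus DNA (1.35 μM final); drug aliquots added, fluorescence read after a few minutes' equilibration (excitation 525 nm, emission 600 nm). Drug level giving 50% fluorescence decrease converted to relative binding constant taking ethidium binding constant as 10^7 M-1.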

Human alphaherpesvirus 2 = experiment: Minimum inhibitory concentration against Herpes simplex virus 2(G); format: functional
Human alphaherpesvirus 1 = experiment: Minimum inhibitory concentration against Herpes simplex virus 1(KOS); format: functional
[1] = Minimum cytotoxic concentration in primary rabbit kidney (PRK) cell cultures; format: functional, Oryctolagus cuniculus
[2] = system: Vesicular stomatitis virus; experiment: Minimum inhibitory concentration against Vesicular stomatitis virus; format: functional
Vaccinia virus [3] = experiment: Minimum inhibitory concentration against Vaccinia virus; format: functional; conditions: Orthopoxvirus vaccinia
Vaccinia virus [4] = experiment: Minimum cytotoxic concentration against vaccinia virus against embryonic skin muscle cell cultures; format: functional; conditions: Orthopoxvirus vaccinia
Vaccinia virus [5] = experiment: Minimum cytotoxic concentration against vaccinia virus in HeLa cell cultures; format: functional; conditions: Orthopoxvirus vaccinia
Vaccinia virus [6] = experiment: Minimum cytotoxic concentration against vaccinia virus in Vero cell cultures; format: functional; conditions: Orthopoxvirus vaccinia
Vaccinia virus [7] = experiment: Minimum inhibitory concentration against vaccinia virus embryonic skin muscle cell cultures; format: functional; conditions: Orthopoxvirus vaccinia
Vaccinia virus [8] = experiment: Minimum inhibitory concentration against vaccinia virus in HeLa cell cultures; format: functional; conditions: Orthopoxvirus vaccinia
Vaccinia virus [9] = experiment: Minimum inhibitory concentration against vaccinia virus in Vero cell cultures of experiment 1; format: functional; conditions: Orthopoxvirus vaccinia
Vaccinia virus [10] = experiment: Minimum inhibitory concentration against vaccinia virus in primary rabbit kidney cell cultures of experiment 1; format: functional; conditions: Orthopoxvirus vaccinia
P388 [11] = experiment: Inhibitory effect on the proliferation of murine leukemia (P388) cells; format: functional; conditions: Mus musculus, read-out: ID50 (the source's name)
[12] = Inhibition of Moloney Murine Leukemia Associated Reverse Transcriptase; format: functional, Mus musculus
Vaccinia virus [13] = experiment: Minimum cytotoxic concentration against vaccinia virus in primary rabbit kidney cell cultures; format: functional; conditions: Orthopoxvirus vaccinia
Vaccinia virus [14] = experiment: Minimum cytotoxic concentration against vaccinia virus embryonic skin muscle cell cultures; format: functional; conditions: Orthopoxvirus vaccinia
FM3A [15] = experiment: Inhibitory effect on the proliferation of murine mammary carcinoma (FM3A) cells; format: functional; conditions: Mus musculus, read-out: ID50 (the source's name)
L1210 [16] = experiment: Inhibitory effect on the proliferation of murine leukemia (L1210) cells; format: functional; conditions: Mus musculus, read-out: ID50 (the source's name)
[17] = Inhibitory effect on the proliferation of human T-lymphoblast (Molt/4F) cells; format: functional; conditions: read-out: ID50 (the source's name)
Raji [18] = experiment: Inhibitory effect on the proliferation of human B lymphoblast (Raji) cells; format: functional; conditions: read-out: ID50 (the source's name)
Vaccinia virus [19] = experiment: Minimum inhibitory concentration against vaccinia virus in Vero cell cultures of experiment 2; format: functional; conditions: Orthopoxvirus vaccinia
Vaccinia virus [20] = experiment: (§1) Minimum inhibitory concentration against vaccinia virus in primary rabbit kidney cell cultures of experiment 2; format: functional, Orthopoxvirus vaccinia
Vaccinia virus [21] = experiment: as §1; format: functional; conditions: Orthopoxvirus vaccinia
FM3A [22] = experiment: Inhibitory effect on the proliferation of murine mammary carcinoma (FM3A ) cells; format: functional; conditions: Mus musculus, read-out: ID50 (the source's name)
L1210 [23] = experiment: Inhibitory effect on the proliferation of murine leukemia (L1210 ) cells; format: functional; conditions: Mus musculus, read-out: ID50 (the source's name)
Raji [24] = experiment: Inhibitory effect on the proliferation of human B lymphoblast (Raji ) cells; format: functional; conditions: read-out: ID50 (the source's name)
[25] = Inhibitory effect on the proliferation of human T-lymphoblast (Molt/4F ) cells; format: functional; conditions: read-out: ID50 (the source's name)
P388 [26] = experiment: Concentration which leads to inhibitory effect on the proliferation of murine leukemia (P388) cells; format: functional; conditions: Mus musculus, read-out: ID50 (the source's name)
Procedure, shortened: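 Murine P388 leukaemia cells grown in Fischer's medium with 10% fetal calf serum. Compounds dissolved in water, or sonicated and given as a suspension if poorly soluble. Cells seeded at 1 × 10^5 per well and grown 72 h at 37 °C in humidified 5% CO2 with drug. Viability read by MTT formazan optical density at 570 nm (reference 630 nm).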

PRK = experiment: Compound was evaluated for the minimum cytotoxic concentration in primary rabbit kidney (PRK) cell cultures; format: functional; conditions: Oryctolagus cuniculus
Procedure, shortened: (§2)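 Host cell cultures (primary rabbit kidney, HeLa, Vero, or E6SM embryonic skin-muscle cells, as named) exposed to compound. Minimum cytotoxic concentration taken as the concentration required to cause a microscopically detectable alteration of normal cell morphology.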

Vaccinia virus [27] = experiment: Minimum cytotoxic concentration against HeLa cell cultures; format: functional; conditions: Orthopoxvirus vaccinia; procedure, shortened: as §2
Vaccinia virus [28] = experiment: Minimum cytotoxic concentration against Vero cell cultures; format: functional; conditions: Orthopoxvirus vaccinia; procedure, shortened: as §2
Vaccinia virus [29] = experiment: Minimum cytotoxic concentration against embryonic skin muscle cell cultures; format: functional; conditions: Orthopoxvirus vaccinia; procedure, shortened: as §2
Vaccinia virus [30] = experiment: Minimum cytotoxic concentration against primary rabbit kidney cell cultures; format: functional; conditions: Orthopoxvirus vaccinia; procedure, shortened: as §2
[31] = Orthopoxvirus vaccinia, read-out: MIC

SMILES	Binding constant (Calf thymus DNA)	MIC (Human alphaherpesvirus 2)	MIC (Human alphaherpesvirus 1)	MCC [1]	MIC [2]	MIC (Vaccinia virus [3])	MCC (Vaccinia virus [5])	MCC (Vaccinia virus [6])	MIC (Vaccinia virus [7])	MIC (Vaccinia virus [8])	MIC (Vaccinia virus [9])	MIC (Vaccinia virus [10])	IC50 (P388 [11])	ID50 [12]	MCC (Vaccinia virus [13])	MCC (Vaccinia virus [14])	MIC (Vaccinia virus [19])	MIC (Vaccinia virus [20]; [31])	MIC (Vaccinia virus [21])	IC50 (FM3A [22])	other results
Cl.Cl.Cn1cc(NC(=O)c2cc(NC(=O)CCCCCCCCCC(=O)Nc3cc(C(=O)Nc4cc(C(=O)NCCC(=N)N)n(C)c4)n(C)c3)cn2C)cc1C(=O)NCCC(=N)N	1.9e+07 M⁻¹	20 µg/mL	> 10 µg/mL	>40 µg/mL	> 40 µg/mL	2 µg/mL	100 µg/mL	100 µg/mL	0.2 µg/mL	20 µg/mL	> 40 µg/mL	2 µg/mL	18 µg/mL	10.3 µg/mL	> 40 µg/mL	–	–	–	–	–	MCC (Vaccinia virus [4]): > 40 µg/mL
Cl.Cl.Cn1cc(NC(=O)c2cc(NC(=O)CCCCCCCCCCC(=O)Nc3cc(C(=O)Nc4cc(C(=O)NCCC(=N)N)n(C)c4)n(C)c3)cn2C)cc1C(=O)NCCC(=N)N	2.2e+07 M⁻¹	7 µg/mL	> 10 µg/mL	>40 µg/mL	> 10 µg/mL	2 µg/mL	> 40 µg/mL	> 100 µg/mL	0.2 µg/mL	2 µg/mL	> 40 µg/mL	2 µg/mL	4.8 µg/mL	9.1 µg/mL	> 40 µg/mL	> 40 µg/mL	–	–	–	–	–
Cl.Cl.Cn1cc(NC(=O)c2cc(NC(=O)Nc3cc(C(=O)Nc4cc(C(=O)NCCC(=N)N)n(C)c4)n(C)c3)cn2C)cc1C(=O)NCCC(=N)N	5.6e+07 M⁻¹	20 µg/mL	> 10 µg/mL	>40 µg/mL	> 40 µg/mL	7 µg/mL	> 40 µg/mL	> 40 µg/mL	2 µg/mL	–	20 µg/mL	7 µg/mL	8 µg/mL	–	40 µg/mL	100 µg/mL	20 µg/mL	20 µg/mL	7 µg/mL	–	IC50 (FM3A [15]): > 100 µg/mL; IC50 (L1210 [16]): > 100 µg/mL; IC50 [17]: > 100 µg/mL; IC50 (Raji [18]): > 100 µg/mL
Cl.Cl.Cn1cc(NC(=O)c2cc(NC(=O)CCCCCC(=O)Nc3cc(C(=O)Nc4cc(C(=O)NCCC(=N)N)n(C)c4)n(C)c3)cn2C)cc1C(=O)NCCC(=N)N	1.2e+07 M⁻¹	70 µg/mL	150 µg/mL	400 µg/mL	> 200 µg/mL	2 µg/mL	> 200 µg/mL	> 200 µg/mL	0.7 µg/mL	–	20 µg/mL	7 µg/mL	4.4 µg/mL	72.5 µg/mL	> 200 µg/mL	200 µg/mL	20 µg/mL	20 µg/mL	7 µg/mL	> 100 µg/mL	IC50 (L1210 [23]): > 100 µg/mL; IC50 (Raji [24]): 11.1 µg/mL; IC50 [25]: 5.74 µg/mL
Cl.Cl.Cn1cc(NC(=O)CCC(=O)Nc2cc(C(=O)NCCC(=N)N)n(C)c2)cc1C(=O)NCCC(=N)N	–	> 40 µg/mL	> 100 µg/mL	–	> 100 µg/mL	20 µg/mL	–	–	70 µg/mL	–	> 400 µg/mL	300 µg/mL	–	>400 µg/mL	–	–	> 400 µg/mL	400 µg/mL	–	> 100 µg/mL	IC50 (L1210 [23]): > 100 µg/mL; IC50 (P388 [26]): > 20 µg/mL; MCC (PRK): > 100 µg/mL; IC50 (Raji [24]): > 100 µg/mL; MCC (Vaccinia virus [27]): > 400 µg/mL; MCC (Vaccinia virus [28]): > 400 µg/mL; MCC (Vaccinia virus [29]): > 400 µg/mL; MCC (Vaccinia virus [30]): > 400 µg/mL; MIC (Vaccinia virus [20]): >400 µg/mL; IC50 [25]: > 100 µg/mL
